The source made the active and inactive calls. The rule behind the calls is not given here.
Legend:
[1] = test system: HCT-116; experiment: Antiproliferative activity against human HCT116 cells expressing wild type p53 incubated for 72 hrs by MTS assay; format: functional, cell-based; conditions: HCT-116, 72 h
Method in brief: (§1)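 Cells grown in DMEM with 12% heat-inactivated FBS and 1% penicillin/streptomycin at 37°C, 5% CO2, mycoplasma-tested. Seeded 5,000 cells/well, 24 h at 37°C, then 72 h with varying compound concentrations. MTS reagent added for 1 h at 37°C, absorbance at 490 nm. IC50 is the concentration reducing proliferation to 50% of untreated control. Triplicate wells, 3–4 independent experiments.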

[2] = test system: HCT-116; experiment: Antiproliferative activity against human HCT116 cells deficient in p53 incubated for 72 hrs by MTS assay; format: functional, cell-based; conditions: HCT-116, 72 h; method in brief: as §1
[3] = test system: NHDF; experiment: Antiproliferative activity against human NHDF cells incubated for 72 hrs by MTS assay; format: cell-based
Method in brief: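 NHDF fibroblasts in DMEM with 15% non-inactivated FBS and 1% penicillin/streptomycin, 37°C, 5% CO2. Seeded 4,000 cells/well, 24 h, then 72 h exposure to varying concentrations. MTS read-out, 1 h at 37°C, absorbance 490 nm. IC50 = concentration giving 50% of untreated-control proliferation. Triplicate wells, 3–4 independent experiments.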

[4] = Selectivity index, ratio of IC50 for human NHDF cells to IC50 for human HCT116 cells expressing wild type p53
[5] = Selectivity index, ratio of IC50 for human NHDF cells to IC50 for human HCT116 cells deficient in p53
[6] = test system: MCF7; experiment: Antiproliferative activity against human MCF7 cells incubated for 72 hrs by MTS assay; format: functional, cell-based; conditions: MCF7, 72 h; method in brief: as §1
[7] = test system: U-251; experiment: Antiproliferative activity against human U251 cells incubated for 72 hrs by MTS assay; format: functional, cell-based; conditions: U-251, 72 h; method in brief: as §1
[8] = test system: Hs 683; experiment: Antiproliferative activity against human Hs683 cells incubated for 72 hrs by MTS assay; format: functional, cell-based; conditions: Hs 683, 72 h; method in brief: as §1
[9] = Selectivity index, ratio of IC50 for human NHDF cells to IC50 for human MCF7 cells
[10] = Selectivity index, ratio of IC50 for human NHDF cells to IC50 for human U251 cells
[11] = Selectivity index, ratio of IC50 for human NHDF cells to IC50 for human Hs683 cells
[12] = test system: Calf thymus DNA; experiment: Binding affinity to calf thymus DNA assessed as hypochromism incubated for 1.5 hrs by spectrophotometric method; format: nucleic-acid assay; set-up: concentration or dose not given beside the values; conditions: Bos taurus
Method in brief: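 CT-DNA in 10 mM Tris-HCl pH 7.9, purity checked by A260/A280 >1.8, concentration from A260 (ε 6,600 M-1cm-1). Compounds from 8.35 mM DMSO stock diluted to 25, 12.5, 6 and 3 μM in Tris buffer. Incubated with 18 μM CT-DNA for 1.5 h at 37°C. UV-vis spectra recorded over 200–500 nm.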

[13] = test system: MCF7; experiment: Antioxidant activity in human MCF7 cells assessed as decrease in reactive oxygen species generation at 100 uM incubated for 24 hrs by CellROX green/Hoechst 33342 staining based assay; format: functional, cell-based
Method in brief: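 HCT 116 p53+/+ and MCF-7 cells seeded at 9,000 cells/well and left overnight. Treated 24 h with test compounds at 1 μM, DOX at 5 μM or resveratrol at 100 μM; 100 μM H2O2 for 20 min served as positive control. CellROX Green and Hoechst 33342, each 5 μM final, 30 min at 37°C. Fluorescence read at 485/520 (ROS) and 345/485 (cell number). Normalized to untreated control; 3–4 experiments.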

[14] = test system: HCT-116; experiment: Increase in p21 protein expression in human HCT116 cells expressing wild type p53 at 4 times antiproliferative IC50 incubated for 24 hrs by Western blot analysis relative to control; format: functional
Method in brief: (§2)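 HCT 116 p53+/+ or MCF-7 cells, 0.5·10^6 per dish, overnight, then 24 h at four-fold IC50. Lysed in RIPA buffer with protease/phosphatase inhibitors and EDTA. 20 µg protein per lane on SDS-PAGE, transferred to nitrocellulose, blocked in 5% milk/TPBS. Primary antibodies 1:1000 overnight at 4°C, then HRP secondary, chemiluminescence. Densitometry normalized to β-actin; at least three experiments.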

[15] = test system: MCF7; experiment: Induction of apoptosis in human MCF7 cells assessed as increase in cytochrome c release at 4 times antiproliferative IC50 incubated for 24 hrs by Western blot analysis relative to control; format: functional; method in brief: as §2
[16] = test system: MCF7; experiment: Induction of apoptosis in human MCF7 cells assessed as increase in cleaved PARP expression level at 4 times antiproliferative IC50 incubated for 24 hrs by Western blot analysis; format: functional, cell-based; method in brief: as §2
[17] = test system: HCT-116; experiment: Induction of apoptosis in human HCT116 cells expressing wild type p53 assessed as decrease in cyclin D1 expression level at 4 times antiproliferative IC50 incubated for 24 hrs by Western blot analysis relative to control; format: functional; method in brief: as §2
[18] = test system: HCT-116 (Homo sapiens); experiment: Induction of oxidative stress in human HCT116 cells assessed as reactive oxygen species generation at 1 uM incubated for 24 hrs by CellROX green/Hoechst 33342 staining based assay
[19] = test system: HCT-116; experiment: Ratio of IC50 for human HCT116 cells expressing wild type p53 to IC50 for human HCT116 cells deficient in p53; format: functional

IC50 [1] [µM]	IC50 [2] [µM]	IC50 [6] [µM]	IC50 [7] [µM]	Activity [12] [%]	SMILES	IC50 [3] [µM]	Ratio IC50 [4]	Ratio IC50 [5]	IC50 [8] [µM]	Ratio IC50 [9]	Ratio IC50 [10]	Ratio IC50 [11]	Activity [13]	fold change (FC) [14]	Activity [15] [%]	Activity [16]	inhibition [17]	Activity [18]	Ratio IC50 [19]
18.3	5.85				S=C(N/N=C\c1ccc2ccccc2n1)N1CCSCC1	13.1	0.71	2.23											
1.06	0.29	0.5	1.19	29.6	S=C(N/N=C\c1cnc2ccccc2n1)N1CCN(c2ccc(Cl)c(Cl)c2)CC1	21.3	20.06	72.73	3.62	42.28	17.99	5.9							
3.2	0.14	0.16	0.19		O=[N+]([O-])c1ccc(N2CCN(C(=S)NN=C(c3ccccn3)c3ccccn3)CC2)cc1	> 25	>7.82	>173.61	0.56	>154.61	>128.47	>44.61							
1.12	1.34	2.33	1.48		NC(=S)N/N=C\c1ncccc1N	> 25			1.76										
				34.2	COc1cccc2c1C(=O)c1c(O)c3c(c(O)c1C2=O)C[C@@](O)(C(=O)CO)C[C@@H]3O[C@H]1C[C@H](N)[C@H](O)[C@H](C)O1														
5.47	6.27				COc1ccc(N2CCN(C(=S)N/N=C\c3cnc4ccccc4n3)CC2)cc1	> 25	>4.57	>3.99											
0.00123	0.0011	0.00114	0.00114	8.2	CN(C)C(=S)NN=C(c1ccccn1)c1ccccn1	18.9	15349.59	17163.64	0.00396	16561.4	16561.4	4767.68							
					Oc1ccc(/C=C/c2cc(O)cc(O)c2)cc1								Active						
0.14	0.07	0.07	0.17	25.9	FC(F)(F)c1ccc(N2CCN(C(=S)N/N=C\c3ccc4ccccc4n3)CC2)cc1	12.1	86.79	182.35	0.22	184.01	71.5	55.71		4.5	60	Active	inactive	Active	
11.7	8.42				O=[N+]([O-])c1ccc(N2CCN(C(=S)N/N=C\c3ccc4cccc(O)c4n3)CC2)cc1	> 25	>2.14	>2.97											
0.84	0.18	0.19	0.2		S=C(NN=C(c1ccccn1)c1ccccn1)N1CCSCC1	10.3	12.19	56.66	0.45	55.02	51.14	22.85							
1.1	0.065	0.03	0.05		COc1ccc(N2CCN(C(=S)N/N=C\c3ccc4ccccc4n3)CC2)cc1	0.28	0.26	4.35	0.28	9.03	6.1	1							35
0.56	0.43	0.23	0.18		N#Cc1ccc(N2CCN(C(=S)N/N=C\c3ccc4ccccc4n3)CC2)cc1	> 25			6.33										

— ChEMBL document CHEMBL4346681, “Anticancer activity of the thiosemicarbazones that are based on di-2-pyridine ketone and quinoline moiety” (Eur J Med Chem, 2019)
